From ChEMBL document CHEMBL1134951, “Substituted uracil derivatives as potent inhibitors of poly(ADP-ribose)polymerase-1 (PARP-1)” (Bioorg Med Chem Lett, 2002) come the findings set out here.

The target of series [1] is T1, Poly [ADP-ribose] polymerase 1 (Homo sapiens, UniProt P09874). Kind of series: Inhibitory activity against human recombinant PARP-1.
Series [2] in a line: Clearance was determined by administering the compound intravenously at a dose of 1 mg/kg in male wistar rat. Format: ADME, organism-based. Also noted: dose 1 mg/kg, route intravenous. The conditions noted are these: in vivo, iv.
Series [3] can be described thus: Area under the curve was determined by administering the compound at a dose of 1 mg/kg intravenously in male wistar rat. Also noted: dose 1 mg/kg, route intravenous. Format: ADME, organism-based. The note with it: in vivo, iv.
The test system of a further series is Rattus norvegicus. The experiment in a line: Volume at steady state distribution by administering the compound intravenously at a dose of 1 mg/kg in male wistar rat was determined. Format: ADME, organism-based. The arrangement: dose 1 mg/kg, route intravenous. The conditions noted are these: in vivo, iv.
Series [4] can be described thus: Half life was determined by administering the compound intravenously at a dose of 1 mg/kg in male wistar rat. Format: ADME, organism-based. Also noted: dose 1 mg/kg, route intravenous. The conditions noted are these: in vivo, iv.
Series [5] has as its target T1, Poly [ADP-ribose] polymerase 1. Kind of series: Concentration required to inhibit human recombinant Poly (ADP-ribose) polymerase 1 was determined using dose-response inhibition. In outline:
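Purified recombinant human PARP-1 from a baculovirus (Bac-To-Bac) expression system. It ran 10 min at rt and was stopped with ice-cold 10% TCA. Precipitate was filtered, washed with ethanol and dried, then counted by scintillation. Read-out: IC50.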

A short description of series [6]: Solubility in phosphate buffered saline (1% DMSO) at pH 6.5 (24 hr equilibration). Format: physicochemical. The conditions noted are these: buffer.

The structures appear in SMILES notation. Values after ≈ are worked out from the molar mass of the structure shown. Values joined by “and” are separate entries in the source; they are usually repeats but may differ in a detail not shown here. Identical values can stand only once.

T1 sequence (P09874 whole entry): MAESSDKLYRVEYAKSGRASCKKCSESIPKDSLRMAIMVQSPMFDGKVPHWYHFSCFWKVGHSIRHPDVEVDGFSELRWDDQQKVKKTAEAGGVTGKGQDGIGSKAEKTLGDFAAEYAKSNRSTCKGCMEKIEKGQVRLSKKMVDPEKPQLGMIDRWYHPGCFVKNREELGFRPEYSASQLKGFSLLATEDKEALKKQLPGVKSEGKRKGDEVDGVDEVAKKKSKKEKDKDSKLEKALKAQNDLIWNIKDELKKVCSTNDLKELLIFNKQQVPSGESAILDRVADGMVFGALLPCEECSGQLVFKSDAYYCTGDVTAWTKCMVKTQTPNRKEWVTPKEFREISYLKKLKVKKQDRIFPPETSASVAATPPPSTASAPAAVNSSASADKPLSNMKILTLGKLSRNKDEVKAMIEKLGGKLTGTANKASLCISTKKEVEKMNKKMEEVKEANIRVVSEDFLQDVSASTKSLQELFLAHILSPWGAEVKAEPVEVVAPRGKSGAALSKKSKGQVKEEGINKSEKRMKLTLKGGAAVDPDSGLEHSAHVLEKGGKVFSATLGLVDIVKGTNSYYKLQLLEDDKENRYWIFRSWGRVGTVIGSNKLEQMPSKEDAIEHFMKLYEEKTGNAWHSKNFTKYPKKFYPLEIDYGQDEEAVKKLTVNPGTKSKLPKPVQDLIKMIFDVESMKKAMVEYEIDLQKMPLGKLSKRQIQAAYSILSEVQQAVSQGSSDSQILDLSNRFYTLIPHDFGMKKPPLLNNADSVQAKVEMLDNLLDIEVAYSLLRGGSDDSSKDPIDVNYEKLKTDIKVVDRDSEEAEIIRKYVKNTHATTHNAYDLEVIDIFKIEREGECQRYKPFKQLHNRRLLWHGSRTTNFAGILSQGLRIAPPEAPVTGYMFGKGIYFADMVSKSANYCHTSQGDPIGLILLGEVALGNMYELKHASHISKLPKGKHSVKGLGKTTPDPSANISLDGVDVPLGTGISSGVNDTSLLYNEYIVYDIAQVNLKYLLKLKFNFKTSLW

As to `C=CCCc1c(CC=C)c(=O)[nH]c(=O)n1CCC(=O)NCC(=O)N1CCN(c2ncccn2)CC1`, in series [1], the IC50 was over 5000 nM.

Regarding `O=C(CCn1c2c(c(=O)[nH]c1=O)CSCC2)NCC(=O)N1CCN(c2cc(C(F)(F)F)ccn2)CC1`, in series [2], the clearance is 36.8 mL/min/kg. Also, in series [1], the IC50 amounted to 20 nM. For the same compound, the AUC in series [3] amounted to 450 ng·h/mL. In addition, the Vss with Rattus norvegicus came out at 0.42 L/kg. The half-life in series [4] was 18 min. Take `O=C(CCn1c2c(c(=O)[nH]c1=O)CSCC2)NCC(=O)N1CCN(c2ncccn2)CC1`: the clearance in series [2] is 33.5 mL/min/kg. For the same compound, in series [3], the AUC is 520 ng·h/mL. Also, the Vss in the series with Rattus norvegicus worked out at 0.31 L/kg. Moreover, the half-life in series [4] is 12 min.

Take `O=C(CCn1c2c(c(=O)[nH]c1=O)COCC2)NCC(=O)N1CCN(c2ncccn2)CC1`: the IC50 in series [1] came out at 800 nM.

On to `O=C(CCn1c2c(c(=O)[nH]c1=O)CSCC2)NCC(=O)c1cccc(Br)c1`, for which the IC50 in series [1] stood at 70 nM.

Turning to `Nc1cccnc1N1CCN(C(=O)CNC(=O)CCn2c3c(c(=O)[nH]c2=O)CSCC3)CC1`, the IC50 in series [1] was found to be 70 nM. `COc1ccc(N2CCN(C(=O)CNC(=O)CCn3c4c(c(=O)[nH]c3=O)CSCC4)CC2)cc1` showed a clearance in series [2] of over 75 mL/min/kg. Moreover, the IC50 in series [1] is 20 nM and 25 nM. In addition, the AUC in series [3] stood at 160 ng·h/mL. In the series on Rattus norvegicus, this compound had a Vss of 1.01 L/kg. This compound gave a half-life in series [4] of 12 min. Turning to `O=C(CCn1c2c(c(=O)[nH]c1=O)CSCC2)NCC(=O)c1ccc(Oc2ccccc2)cc1`, the IC50 in series [1] was 30 nM. Still for that read-out and setting: the same measure for `O=C(CCn1c2c(c(=O)[nH]c1=O)CCCC2)NCC(=O)N1CCN(c2ncccn2)CC1`: 90 nM; for `O=C(CCn1c2c(c(=O)[nH]c1=O)CSCC2)NCC(=O)c1ccc(-c2ccccc2)cc1`: 20 nM; for `O=C(CCn1c2c(c(=O)[nH]c1=O)CSCC2)NCC(=O)c1ccc(Cl)cc1`: 60 nM. Regarding `O=C(CCn1c2c(c(=O)[nH]c1=O)CSCC2)NCC(=O)c1ccc(-c2cccnc2)cc1`, in series [1], the IC50 was determined as 12 nM. On the same count and under the same terms, the result for `CC(CC(=O)NCC(=O)c1ccc2ccccc2c1)n1c2c(c(=O)[nH]c1=O)CCCC2` (stereo not given) reads over 5000 nM; that for `COc1ccc(C(=O)CNC(=O)CCn2c3c(c(=O)[nH]c2=O)CSCC3)cc1`, 25 nM.

In the case of `CN(CC(=O)c1ccc2ccccc2c1)C(=O)CCn1c2c(c(=O)[nH]c1=O)CCCC2`, in series [1], the IC50 turned out to be 400 nM. Same read-out and setting: the same measure for `O=C(Cn1c2c(c(=O)[nH]c1=O)CSCC2)NCC(=O)N1CCN(c2ncccn2)CC1`: 150 nM; for `O=C(CCn1c2c(c(=O)[nH]c1=O)CSCC2)NCC(=O)c1ccc(N2CCCC2)cc1`: 12 nM; for `COc1ccc(-c2ccc(C(=O)CNC(=O)CCn3c4c(c(=O)[nH]c3=O)CSCC4)cc2)cc1`: 15 nM. Same read-out and setting: the result for `O=C(CCn1c2c(c(=O)[nH]c1=O)CSCC2)NCC(=O)N1CCN(c2ncncn2)CC1` reads 50 nM. Still for that read-out and setting: the result for `O=C(CCn1c2c(c(=O)[nH]c1=O)CSCC2)NCC(=O)c1ccc(OC(F)F)cc1` reads 30 nM. Consider `O=C(CCn1c2c(c(=O)[nH]c1=O)CSCC2)NCC(=O)c1ccc(OC(=O)c2ccccc2)cc1`, for which the IC50 in series [1] was 30 nM.

Take `O=C(CCn1c2c(c(=O)[nH]c1=O)CSCC2)NCC(=O)N1CCN(c2ccccn2)CC1`: in series [2], the clearance is 51.8 mL/min/kg. Moreover, the IC50 in series [1] is 35 nM. The same compound displayed an AUC in series [3] of 320 ng·h/mL. The compound also had a Vss in the series on Rattus norvegicus of 1.19 L/kg. In series [4], this compound gave a half-life of 72 min. `O=C(CCn1c2c(c(=O)[nH]c1=O)CCCC2)NCC(=O)N1CCN(c2ccccc2)CC1`: the IC50 in series [1] was determined as 200 nM. On the same count and under the same terms, the result for `O=C(CCn1c2c(c(=O)[nH]c1=O)CC=CCC2)NCC(=O)N1CCN(c2ncccn2)CC1` reads 900 nM.

In the case of `O=C(CCn1c2c(c(=O)[nH]c1=O)CCCC2)NCC(=O)c1ccccc1`, the IC50 in series [1] was found to be 450 nM. Same read-out and setting: the result for `Nc1cccc(-c2ccc(C(=O)CNC(=O)CCn3c4c(c(=O)[nH]c3=O)CSCC4)cc2)c1` reads 20 nM. The same measure, in the same setting: the result for `COc1ccc(C(=O)CNC(=O)CCn2c3c(c(=O)[nH]c2=O)CCCC3)cc1` reads 300 nM; that for `O=C(CCn1c2c(c(=O)[nH]c1=O)CCCCC2)NCC(=O)N1CCN(c2ncccn2)CC1`, 900 nM. As to `O=C(CCn1c2c(c(=O)[nH]c1=O)CCCC2)NCC(=O)c1ccc2ccccc2c1`, the clearance in series [2] was 28.3 mL/min/kg. Besides, the AUC in series [3] came out at 600 ng·h/mL. Moreover, the Vss in the series with Rattus norvegicus amounted to 0.5 L/kg. In series [4], this compound had a half-life of 42 min. Regarding `O=C(CCCCCn1c2c(c(=O)[nH]c1=O)CSCC2)NCC(=O)N1CCN(c2ncccn2)CC1`, the IC50 in series [1] stood at 250 nM. In the case of `O=C(CCn1c2c(c(=O)[nH]c1=O)CSCC2)NCC(=O)c1ccc(-c2cccnn2)cc1`, the clearance in series [2] is 27.3 mL/min/kg. In series [1], the IC50 is 25 nM. The same compound returned an AUC in series [3] of 610 ng·h/mL. In addition, the Vss in the series with Rattus norvegicus is 0.27 L/kg. The same compound showed a half-life in series [4] of 18 min. Take `O=C(CCn1c2c(c(=O)[nH]c1=O)CSCC2)NCC(=O)N1CCN(c2cccnn2)CC1`: the IC50 in series [1] is 20 nM.

`O=C(CCn1c2c(c(=O)[nH]c1=O)CSCC2)NCC(=O)c1ccc(Br)cc1`: in series [1], the IC50 was 15 nM. The compound `O=C(CCn1c2c(c(=O)[nH]c1=O)CSCC2)NCC(=O)N1CCN(c2ncccc2C(F)(F)F)CC1` had a clearance in series [2] of 71.7 mL/min/kg. Besides, the IC50 in series [1] was found to be 40 nM. Besides, the AUC in series [3] came out at 230 ng·h/mL. On to `O=C(CCn1c2c(c(=O)[nH]c1=O)CSCC2)NCC(=O)N1CCN(c2ccncc2)CC1`, for which, in series [1], the IC50 is 40 nM. Regarding `O=C(CCn1c2c(c(=O)[nH]c1=O)CSCC2)NCC(=O)c1ccc(-c2cncnc2)cc1`, in series [1], the IC50 amounted to 25 nM.

On to `O=C(CCn1c2c(c(=O)[nH]c1=O)CSCC2)NCC(=O)c1cccc(-c2ccccc2)c1`, for which the IC50 in series [1] was 70 nM. On the same count and under the same terms, the result for `O=C(CCn1c2c(c(=O)[nH]c1=O)CSCC2)NCC(=O)c1ccc(-c2ccncc2)cc1` reads 15 nM.

With `O=C(CCn1c2c(c(=O)[nH]c1=O)CCCC2)NCC(=O)c1ccc(Br)cc1`, the IC50 in series [1] is 80 nM.

Regarding `O=C(Cn1c2c(c(=O)[nH]c1=O)CSCC2)NCCC(=O)N1CCN(c2ncccn2)CC1`, the IC50 in series [1] came out at 60 nM. In series [2], `O=C(CCn1c2c(c(=O)[nH]c1=O)CSCC2)NCC(=O)N1CCN(c2ccccc2)CC1` had a clearance of 72.2 mL/min/kg. For the same compound, in series [3], the AUC came out at 230 ng·h/mL. Besides, in the series on Rattus norvegicus, the Vss turned out to be 1.39 L/kg. Also, the half-life in series [4] was 24 min. Further, the concentration for half-maximal inhibition (IC50) in series [5] stood at 30 nM. The Solubility in series [6] was 330 µg/mL (≈ 721 µM).

In general, IC50 refers to the concentration at which inhibition is half-maximal. The clearance is the rate of elimination divided by the concentration. Read a high clearance as a high capacity for elimination. For orientation: AUC means the area under the concentration-time curve, a measure of exposure. A high value points to more exposure. The term Vss denotes the apparent volume that relates the amount in the body to the concentration in plasma or blood. A low value points to confinement near the circulation. The term half-life denotes how long it takes for the measured level to halve. What is called Solubility is how much of the substance goes into solution per volume. High values mean a readily soluble substance, low ones a poorly soluble substance.
